Measured values: ChEMBL document CHEMBL1126735, “Synthesis and biological evaluation of antiplatelet 2-aminochromones” (J Med Chem, 1993)

Assays:
Format in all cases: functional, Canis lupus familiaris
Canis familiaris [1] = assay: Time interval between the start of treatment and the first change in the CFR pattern of blood flow in the stenosed coronary artery at iv dose of 1000 ug/kg +100 ug/kg/min (n=4)
Summary of the method: (§1)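 Stenosed circumflex coronary artery in pentobarbital-anesthetized open-chest mongrel dogs (10-15 kg), drug iv in saline (mesylate/bismesylate salt), bolus followed by constant infusion. Onset measured as the time from the start of drug treatment to the first change in the cyclic flow reduction pattern of coronary blood flow. Mean ± SEM.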

Canis familiaris [2] = assay: In vivo inhibitory effect on Cyclical flow reductions (CFR) induced by intracoronary platelet aggregation in stenosed Canine coronary arteries at iv dose of 1000 ug/kg +100 ug/kg/min (n=4)
Summary of the method: (§2)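 Adult mongrel dogs (10-15 kg, either sex), sodium pentobarbital anesthesia (30 mg/kg iv), positive-pressure ventilation. Aortic pressure via femoral artery catheter. Drug given iv via femoral vein in saline as mesylate/bismesylate salt, bolus then constant infusion. Values mean ± SEM.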

Canis familiaris [3] = assay: In vivo inhibitory effect on Cyclical flow reductions (CFR) induced by intracoronary platelet aggregation in stenosed Canine coronary arteries at iv dose of 30 ug/kg +3 ug/kg/min (n=4); summary of the method: as §2
Canis familiaris [4] = assay: Time interval between the end of treatment and restoration of the CFR pattern of blood flow to control levels at iv dose of 300 ug/kg +30 ug/kg/min (n=4)
Summary of the method: (§3)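 Anesthetized open-chest mongrel dogs (10-15 kg) with partially obstructed circumflex coronary artery; iv bolus plus constant infusion of drug in saline as mesylate/bismesylate salt. Duration scored as the time from the end of drug treatment until the cyclic flow reduction pattern returns to control levels. Mean ± SEM.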

Canis familiaris [5] = assay: Time interval between the start of treatment and the first change in the CFR pattern of blood flow in the stenosed coronary artery at iv dose of 100 ug/kg +10 ug/kg/min (n=10); summary of the method: as §1
Canis familiaris [6] = assay: In vivo inhibitory effect on Cyclical flow reductions (CFR) induced by intracoronary platelet aggregation in stenosed Canine coronary arteries at iv dose of 100 ug/kg +10 ug/kg/min (n=10); summary of the method: as §2
Canis familiaris [7] = assay: Time interval between the end of treatment and restoration of the CFR pattern of blood flow to control levels at iv dose of 100 ug/kg +10 ug/kg/min (n=10); summary of the method: as §3
Canis familiaris [8] = assay: Time interval between the start of treatment and the first change in the CFR pattern of blood flow in the stenosed coronary artery at iv dose of 300 ug/kg +30 ug/kg/min (n=4); summary of the method: as §1
Canis familiaris [9] = assay: Time interval between the end of treatment and restoration of the CFR pattern of blood flow to control levels at iv dose of 1000 ug/kg +100 ug/kg/min (n=4); summary of the method: as §3
Canis familiaris [10] = assay: In vivo inhibitory effect on Cyclical flow reductions (CFR) induced by intracoronary platelet aggregation in stenosed Canine coronary arteries at iv dose of 300 ug/kg +30 ug/kg/min (n=4); summary of the method: as §2
Canis familiaris [11] = assay: Time interval between the start of treatment and the first change in the CFR pattern of blood flow in the stenosed coronary artery at iv dose of 300 ug/kg +30 ug/kg/min (n=2-4); summary of the method: as §1
Canis familiaris [12] = assay: In vivo inhibitory effect on Cyclical flow reductions (CFR) induced by intracoronary platelet aggregation in stenosed Canine coronary arteries at iv dose of 300 ug/kg +30 ug/kg/min (n=2-4); summary of the method: as §2
Canis familiaris [13] = assay: In vivo inhibitory effect on Cyclical flow reductions (CFR) induced by intracoronary platelet aggregation in stenosed Canine coronary arteries at iv dose of 300 ug/kg +30 ug/kg/min (n=3); summary of the method: as §2
Canis familiaris [14] = assay: Time interval between the start of treatment and the first change in the CFR pattern of blood flow in the stenosed coronary artery at iv dose of 100 ug/kg +10 ug/kg/min (n=3); summary of the method: as §1
Canis familiaris [15] = assay: Time interval between the end of treatment and restoration of the CFR pattern of blood flow to control levels at iv dose of 100 ug/kg +10 ug/kg/min (n=3); summary of the method: as §3
Canis familiaris [16] = assay: In vivo inhibitory effect on Cyclical flow reductions (CFR) induced by intracoronary platelet aggregation in stenosed Canine coronary arteries at iv dose of 100 ug/kg +10 ug/kg/min (n=3); summary of the method: as §2
Canis familiaris [17] = assay: Time interval between the start of treatment and the first change in the CFR pattern of blood flow in the stenosed coronary artery at iv dose of 300 ug/kg +30 ug/kg/min (n=3); summary of the method: as §1

Structure (SMILES)	Time to onset (Canis familiaris [1])	Rating (Canis familiaris [2])	Rating (Canis familiaris [3])	Time to offset (Canis familiaris [4])	Time to onset (Canis familiaris [5])	Rating (Canis familiaris [6])	Time to offset (Canis familiaris [7])	Time to onset (Canis familiaris [8])	Time to offset (Canis familiaris [9])	Rating (Canis familiaris [10])	Time to onset (Canis familiaris [11])	Rating (Canis familiaris [12])	Rating (Canis familiaris [13])	Time to onset (Canis familiaris [14])	Time to offset (Canis familiaris [15])	Rating (Canis familiaris [16])	Time to onset (Canis familiaris [17])
Cc1c(OCCN2CCN(C)CC2)ccc2c(=O)cc(N3CCOCC3)oc12	1 min	3	0	60 min	5 min	1.9	25 min	1 min	73 min	3	–	–	–	–	–	–	–
Cc1c(OCCN2CCCCC2)ccc2c(=O)cc(N3CCOCC3)oc12	7 min	2.5	–	67 min	–	–	–	–	23 min	–	2 min	1.3	–	–	–	–	–
Cc1c(OCCN2CCSCC2)ccc2c(=O)cc(N3CCOCC3)oc12	–	–	–	12 min	–	–	–	–	–	–	–	–	2.3	17 min	5.3 min	2	9 min
